Where a name gives a salt, the structure may show the parent alone. Activity calls are given as the source filed them. The rule behind the calls is not given here.
Columns and labels:
Staphylococcus aureus = test: Antibacterial activity against Staphylococcus aureus ATCC 6538 assessed as zone of inhibition at 100 ug/disk after 24 hrs; assay type: functional, organism-based
In short: (§1)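 Bacteria grown on Mueller-Hinton agar. Paper disks (6 mm) loaded with 100 µg test compound per disk were placed on the seeded agar surface. Plates were incubated at 37 °C for 24 h, then scored for the presence of a zone of inhibition.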

Streptococcus mutans = test: Antibacterial activity against Streptococcus mutans ATCC 25175 assessed as zone of inhibition at 100 ug/disk after 24 hrs; assay type: functional, organism-based; in short: as §1
Enterococcus faecalis = test: Antibacterial activity against Enterococcus faecalis ATCC 19433 assessed as zone of inhibition at 100 ug/disk after 24 hrs; assay type: functional, organism-based; in short: as §1
Micrococcus luteus = test: Antibacterial activity against Sarcina lutea CMCC B28001 assessed as zone of inhibition at 100 ug/disk after 24 hrs; assay type: functional, organism-based; in short: as §1
Geotrichum candidum = test: Antifungal activity against Geotrichum candidum AS2.498 assessed as zone of inhibition at 100 ug/disk after 48 hrs
Candida albicans = test: Antifungal activity against Candida albicans ATCC 10231 assessed as zone of inhibition at 100 ug/disk after 48 hrs
Aspergillus fumigatus = test: Antifungal activity against Aspergillus fumigatus ATCC 10894 assessed as zone of inhibition at 100 ug/disk after 48 hrs
[1] = tested on: Human immunodeficiency virus 1; test: Inhibition of HIV1 LAI replication in C8166 cells after 4 days by ELISA; assay type: functional, organism-based; conditions: Human immunodeficiency virus 1, LAI, C8166, 96 h
In short: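 C8166 cells were infected with HIV-1 LAI (MOI 0.058) for 1.5 h at 37 °C, PBS-washed, and seeded at 3 × 10⁴/well with or without compounds; indinavir sulfate was the positive control. After 4 days, supernatant was inactivated with 0.5% Triton X-100 and diluted threefold. p24 was measured by capture ELISA (anti-p24 mAb coat, HRP-anti-p24, OPD, A490), and EC₅₀ was derived from p24 level.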

[2] = Cytotoxicity against human C8166 cells after 4 days by MTT method; assay type: cell-based
In short: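 C8166 cells were seeded at 3 × 10⁴/well with or without a range of test-compound concentrations, in triplicate. They were incubated 4 days at 37 °C in humid 5% CO₂, and viability was read by MTT. CC₅₀ is the concentration reducing viable cells by 50%.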

[3] = Selectivity index, ratio of CC50 for human C8166 cells to EC50 for HIV1 LAI; assay type: toxicity, cell-based; conditions: read-out: Ratio CC50/EC50
In short: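 Index calculated as CC₅₀/EC₅₀. CC₅₀ came from a 4-day MTT viability assay in C8166 cells run in parallel with a 4-day HIV-1 LAI (MOI 0.058) replication assay in C8166 cells, whose EC₅₀ was read from p24 antigen capture ELISA.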

CC1(C)CC(=O)c2cc3c(cc2O1)C[C@H](C(C)(C)O)O3
Activity (Staphylococcus aureus): inactive | Activity (Streptococcus mutans): inactive | Activity (Enterococcus faecalis): inactive | Activity (Micrococcus luteus): inactive | Activity (Geotrichum candidum): inactive | Activity (Candida albicans): inactive | Activity (Aspergillus fumigatus): inactive

CC1(C)CC(=O)C2=C(C[C@]3(O)C[C@H](C(C)(C)O)O[C@H]3C2)O1
Activity (Staphylococcus aureus): inactive | Activity (Streptococcus mutans): inactive | Activity (Enterococcus faecalis): inactive | Activity (Micrococcus luteus): inactive | Activity (Geotrichum candidum): inactive | Activity (Candida albicans): inactive | Activity (Aspergillus fumigatus): inactive

CC(C)=C/C=C1/C[C@@H]2O[C@@H](C(C)(C)O)C[C@@]23O[C@H]3[C@@H]1O [PESTALOTHEOL C]
EC50 [1]: 16.1 µM | CC50 at 96 h [2]: 163 µM | selectivity ratio [3]: 10.1 | Activity (Staphylococcus aureus): inactive | Activity (Streptococcus mutans): inactive | Activity (Enterococcus faecalis): inactive | Activity (Micrococcus luteus): inactive | Activity (Geotrichum candidum): inactive | Activity (Candida albicans): inactive | Activity (Aspergillus fumigatus): inactive

CC1(C)CC(=O)C2=C(O1)[C@H](O)[C@]1(O)C[C@H](C(C)(C)O)O[C@H]1C2
Activity (Staphylococcus aureus): inactive | Activity (Streptococcus mutans): inactive | Activity (Enterococcus faecalis): inactive | Activity (Micrococcus luteus): inactive | Activity (Geotrichum candidum): inactive | Activity (Candida albicans): inactive | Activity (Aspergillus fumigatus): inactive

CC(C)(C)NC(=O)[C@@H]1CN(Cc2cccnc2)CCN1C[C@@H](O)C[C@@H](Cc1ccccc1)C(=O)N[C@H]1c2ccccc2C[C@H]1O [INDINAVIR SULFATE]
EC50 [1]: 0.00818 µM
